# APJ agonist – activates the human apelin receptor APJ | CHO-K1 APJ PathHunter beta-arrestin, luminescence; 0% DMSO wells, 100% apelin | activation, % at 20 µM | hit rate 0.11% among 330,000 | AID 2520;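 active = activation more than six SD over the plate average, tested at 20 µM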
#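 Assay system: CHO-K1 APJ beta-arrestin complementation cell line / Compound: single test compound dose, 20 µM final, 1% DMSO / Times: overnight seeding, 90 min compound at 25 °C, 1 h detection / Technique: beta-gal luminescence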
# CCR6 antag – CCR6 (human) receptor antagonism; P51684; CHO-K1 CCR6 PathHunter beta-arrestin, luminescence, CCL20-stimulated; inhibition, % at 20 µM; hit rate 0.49% among 340,000;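 active = compounds whose inhibition of the agonist-driven luminescence signal at 20 µM reaches about 50%, limit read from the data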;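 note: cells stimulated with CCL20 at 14 nM final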
# Target sequence (P51684 whole entry, looked up): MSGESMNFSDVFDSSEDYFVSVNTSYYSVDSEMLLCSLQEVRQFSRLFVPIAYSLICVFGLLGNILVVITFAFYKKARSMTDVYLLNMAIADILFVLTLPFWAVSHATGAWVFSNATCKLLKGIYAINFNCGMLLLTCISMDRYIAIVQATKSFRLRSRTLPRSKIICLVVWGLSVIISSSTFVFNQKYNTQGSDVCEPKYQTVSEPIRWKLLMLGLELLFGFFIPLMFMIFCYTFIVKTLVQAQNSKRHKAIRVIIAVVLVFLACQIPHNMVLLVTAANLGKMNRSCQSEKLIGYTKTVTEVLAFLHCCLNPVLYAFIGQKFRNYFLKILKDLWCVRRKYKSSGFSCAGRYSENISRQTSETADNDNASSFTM
# APJ antagonist – blocks the human apelin receptor APJ | AID 2521 | CHO-K1 APJ beta-arrestin complementation, luminescence | hit rate 0.32% among 330,000 | inhibition, % at 20 µM;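 active = inhibition above about 40% at 20 µM, limit read from the data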;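 note: cells challenged with 10 nM apelin-13 agonist together with compound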
# H9c2 TAG inh – triacylglycerol accumulation inhibition; H9c2 cells, Nile Red lipid (TAG) fluorescence; cells loaded with 200 µM oleic acid; inhibition, % at 12.5 µM; hit rate 0.66% among 230,000;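 active = pattern-corrected inhibition of lipid staining of at least 50% with the nuclear-stain viability signal not falling by more than 50%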
# EBI2 block – antagonists of human EBI2 receptor; inhibition, % at 5 µM; P32249; EBI2 beta-arrestin recruitment, luminescence, 7a,25-OHC stimulated; hit rate 0.81% among 360,000; in the data active = inhibition above about 38%;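 note: enzyme fragment complementation signal reports receptor beta-arrestin coupling in cells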
# CXCR6 inh – blocks human CXCR6 beta-arrestin recruitment. inhibition, % at 20 µM. CHO-K1 PathHunter CXCR6 beta-arrestin, luminescence. AID 602244. hit rate 0.36% among 360,000. O00574; in the data active = inhibition above about 34%, passing the limit was not always enough;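 note: antagonist mode with CXCL16 agonist at 10 nM final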
# TAG conf – confirmation of triacylglycerol accumulation inhibitors. shares compounds with H9c2 TAG inh. H9c2 lipid accumulation, Nile Red fluorescence; cells loaded with 200 µM oleic acid. inhibition, % at 12.5 µM. hit rate 71% among 990. AID 651629;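 active = mean inhibition across replicates of 40% or more; inactive = mean inhibition below 40%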
# Hits are given with their value; 0 = inactive; - = not tested or not shown. Sampled rows, rich in hits. Any-hit rate of the full collection: about 1.9%.
SMILES,APJ agonist,CCR6 antag,APJ antagonist,H9c2 TAG inh,EBI2 block,CXCR6 inh,TAG conf
Cc1ccc2c(c1)C(=O)C(=O)N2c1ccc(C(F)(F)F)cc1,0,0,0,0,0,0,-
Cc1nc2c(ccc3nc(NC(=O)Cc4cccc5ccccc45)sc32)s1,0,0,0,51,0,0,58
COc1ccc(-c2ccc3[nH]c4c(c3c2)CCN2C[C@@H]([C@H](C)OC(=O)Nc3cc(Cl)cc(Cl)c3)[C@@H](N(C)C(=O)Nc3cc(Cl)cc(Cl)c3)C[C@@H]42)cc1,-,-,-,73,0,0,84
O=C(NCc1ccccc1)C1Cc2c(-c3ccc4c(c3)OCO4)ccnc2O1 (centres undefined),-,-,-,0,0,0,-
CCn1c(NC)cc(=O)n(C)c1=O,0,0,0,0,0,0,-
CN1CCN(c2ccc(Cl)cc2NC(=O)c2ccc(S(=O)(=O)N(C)C)cc2)CC1,0,0,0,52,0,0,0
COCC(O)Cn1ccnc1[N+](=O)[O-] (centres undefined),-,-,-,0,0,0,-
Cc1ccc(CN2[C@@H](c3ccccc3)COCCS2(=O)=O)cc1,0,0,0,0,0,0,-
CN(C)CCCN1c2ccccc2Sc2ccc3ccccc3c21,-,0,-,50,0,0,60
COc1ccc(NC(=O)N(C)[C@H]2C[C@H]3c4[nH]c5ccc(-c6ccc7c(c6)OCO7)cc5c4CCN3C[C@H]2[C@H](C)O)cc1,-,-,-,60,0,0,66
C[C@@H]1CN([C@H](C)CO)C(=O)CCCn2nncc2CO[C@H]1CN(C)Cc1ccccc1C(F)(F)F,-,-,-,0,0,0,-
CC(C)COc1ccc(C(=O)Nc2scc(-c3ccc(Cl)cc3Cl)c2C(N)=O)cc1,0,0,0,60,0,0,0
CCOc1cc(/C=C2/C(=O)NN(c3cccc(Cl)c3)C2=O)ccc1O,0,0,0,0,0,0,-
Cc1ccc(-c2cc(C(F)F)n3ncc(C(=O)N4CCCc5ccccc54)c3n2)cc1,0,0,0,60,0,0,0
CC(C)(C)c1cc(NC(=O)C2(C)CCN2C(=O)C2(c3ccccc3)CCCC2)no1 (centres undefined),-,-,-,53,0,0,0
C[C@H](CO)N1C[C@H](C)[C@@H](CN(C)Cc2ccc(Oc3ccccc3)cc2)Oc2cc(Br)ccc2S1(=O)=O,-,-,-,0,0,0,-
O=C(NCc1cccnc1)/C(=C/c1ccc(-c2cccc(C(F)(F)F)c2)o1)NC(=O)c1ccccc1,0,0,0,-,0,0,-
Cc1noc(C)c1CSc1nc2[nH]ncc2c(=O)n1-c1ccccc1,0,0,0,64,0,0,91
Cc1nn2c(NCc3ccccn3)c3c(nc2c1-c1ccccc1)CCC3,0,0,0,61,0,0,40
N#CC1=C(N)Oc2cc(Nc3ccccc3)ccc2C1c1ccncc1 (centres undefined),0,0,0,57,0,0,83
C=CCN1CC(=O)N2C(c3ccccc3)c3[nH]c4ccccc4c3C[C@H]2C1=O (some centres undefined),0,0,0,-,0,0,-
CCC(C)(C)NC(=O)C(c1ccccc1F)N(Cc1ccco1)C(=O)c1csnn1 (centres undefined),0,0,0,53,0,0,0
Cc1nn2c(N3CCN(C)CC3)c3c(nc2c1-c1ccccc1)CCCC3,0,0,0,58,0,0,45
O=C(CN(Cc1ccco1)C(=O)c1cccc(Cl)c1)Nc1c(Cl)cc(Cl)cc1Cl,0,0,0,53,0,0,0
COc1ccc(NC(=O)O[C@@H](C)[C@@H]2CN3CCc4c([nH]c5ccc(-c6ccc(OC)cc6)cc45)[C@@H]3C[C@@H]2N(C)C(=O)Nc2ccc(OC)cc2)cc1,-,-,-,72,0,0,72
Cc1cc(N2CCOCC2)n2nc(C)c(-c3ccccc3)c2n1,0,0,0,60,0,0,46
CCN(CC)CCNC(=O)c1ccc(NC(=O)c2ccccc2-c2ccc(C(F)(F)F)cc2)cc1,0,0,0,-,0,0,-
CSC1=NC(C(Cl)(Cl)Cl)N=C(c2ccc(C)cc2)N1 (centres undefined),0,0,0,56,0,0,50
CCc1nc2ccc(C(=O)Nc3cccc(OC)c3)cn2c1N(CC)CCOC,-,-,-,0,0,0,-
